Structures are written as SMILES.

Series [1] in a line: Drug concentration in male albino rat brown fat assessed as radioactivity per gram of tissue at 20 mg/kg administered as single dose via gastric gavage measured after 3 hrs by autoradiographic analysis. Also noted: dose 20 mg/kg, dosed compound name [14C]Sunitinib. Particulars: in vivo, po. In kind it is ADME, organism-based, Brown adipose tissue.
Series [2] can be described thus: Drug concentration in female albino rat brown fat assessed as radioactivity per gram of tissue at 20 mg/kg administered as single dose via gastric gavage measured after 3 hrs by autoradiographic analysis. In kind it is ADME, organism-based, Brown adipose tissue. Also noted: dose 20 mg/kg, dosed compound name [14C]Sunitinib. Particulars: in vivo, po. An outline of the steps:
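Sprague Dawley (albino) and Lister Hooded (pigmented) rats, ca 7-8 weeks old, 179-310 g, acclimated 7 days. Single gavage dose of [14C]sunitinib L-malate (15 mg freebase/kg, 100 µCi/kg). One male and one female killed by CO2 per time point: albino at 3, 6, 24, 72, 168 h; pigmented at 24, 72, 168, 336 h. Carcasses frozen in solid CO2/hexane, 30 µm sagittal sections freeze-dried. Tissue radioactivity read by quantitative whole-body autoradiography against regression of standards, mean background subtracted.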

Series [3] is described as follows: Drug concentration in male albino rat uveal tract assessed as radioactivity per gram of tissue at 20 mg/kg administered as single dose via gastric gavage measured after 6 hrs by autoradiographic analysis. In kind it is ADME, organism-based. Also noted: dose 20 mg/kg, dosed compound name [14C]Sunitinib. The following applies: in vivo, po.
In a further series the test system is Rattus norvegicus. Briefly: Cmax as total radioactivity in male Sprague-Dawley rat plasma at 15 mg/kg, po administered as single dose by LC/MS/MS analysis. The following applies: in vivo. More on the design: dose 15 mg/kg, dosed compound name [14C]Sunitinib, route oral. The series is classed as ADME, organism-based. The procedure, abridged: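 Single dose of [14C]sunitinib L-malate as free base, 50 µCi/kg. IV dose was 5 mg/kg by tail vein in 5 females. Oral dose was 15 mg/kg by gavage in 3 females and 3 males. Total radioactivity was by scintillation counting. […] Cmax was read from raw data, t½ by log-linear regression, AUC by linear trapezoidal rule.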

The test system of another series is Brain. Briefly: Drug concentration in male albino rat brain assessed as radioactivity per gram of tissue at 20 mg/kg administered as single dose via gastric gavage measured after 3 hrs by autoradiographic analysis. In kind it is ADME, organism-based. Also noted: dose 20 mg/kg, dosed compound name [14C]Sunitinib. Particulars: in vivo, po.
Series [4] in a line: Drug concentration in male Lister Hooded pigmented rat bone marrow assessed as radioactivity per gram of tissue at 20 mg/kg administered as single dose via gastric gavage measured after 168 hrs by autoradiographic analysis. The series is classed as ADME, organism-based. Also noted: dose 20 mg/kg, dosed compound name [14C]Sunitinib. The following applies: in vivo, po.
A short description of series [5]: Drug concentration in male Lister Hooded pigmented rat skeletal muscle assessed as radioactivity per gram of tissue at 20 mg/kg administered as single dose via gastric gavage measured after 168 hrs by autoradiographic analysis. The series is classed as ADME, organism-based. Also noted: dose 20 mg/kg, dosed compound name [14C]Sunitinib. Particulars: in vivo, po.

The nature of series [6]: Drug concentration in male albino rat testis assessed as radioactivity per gram of tissue at 20 mg/kg administered as single dose via gastric gavage measured after 72 hrs by autoradiographic analysis. The series is classed as ADME, organism-based. Also noted: dose 20 mg/kg, dosed compound name [14C]Sunitinib. The following applies: in vivo, po.
The nature of series [7]: Drug concentration in female albino rat bone marrow assessed as radioactivity per gram of tissue at 20 mg/kg administered as single dose via gastric gavage measured after 24 hrs by autoradiographic analysis. In kind it is ADME, organism-based. More on the design: dose 20 mg/kg, dosed compound name [14C]Sunitinib. The following applies: in vivo, po. An outline of the steps:
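Sprague Dawley (albino) rats, ca 7-8 weeks old, received a single gastric-gavage dose of [14C]sunitinib L-malate at 20 mg/kg (15 mg freebase/kg, 100 µCi/kg). One animal per sex killed by CO2 at 3, 6, 24, 72 and 168 h, then frozen in CO2/hexane. 30 µm sagittal sections were cut and freeze-dried. Radioactivity per gram quantified by whole-body autoradiography using regression against standards. LOQ 0.04–0.06 µg freebase equiv/g.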

The next series has as its system Cynomolgus monkey. Briefly: AUC (0 to infinity) as total radioactivity in male cynomolgus monkey plasma at 6 mg/kg, po administered as single dose by LC/MS/MS analysis. In kind it is ADME, organism-based, Macaca fascicularis. More on the design: time infinity, dose 6 mg/kg, dosed compound name [14C]Sunitinib, route oral. Particulars: in vivo. The procedure, abridged: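 Cynomolgus monkeys of both sexes received one oral gavage of [14C]sunitinib L-malate at 6 mg/kg (37 µCi/kg). Femoral-vein blood was taken into heparin from 0.5 to 336 h. Plasma was kept cold and protected from light, then stored at -80 °C. Total radioactivity was by scintillation counting and sunitinib by methanol-extraction LC-MS-MS. Cmax was from raw data, t½ from the log-linear terminal slope, AUC(0-∞) by linear trapezoidal rule.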

Series [8] can be described thus: Drug concentration in female albino rat salivary gland assessed as radioactivity per gram of tissue at 20 mg/kg administered as single dose via gastric gavage measured after 3 hrs by autoradiographic analysis. In kind it is ADME, organism-based. Also noted: dose 20 mg/kg, dosed compound name [14C]Sunitinib. The following applies: in vivo, po. The procedure, abridged:
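Sprague Dawley albino rats, ca 7-8 weeks old, dosed once by gastric gavage with [14C]sunitinib L-malate (15 mg freebase/kg, 100 µCi/kg). One male and one female killed by CO2 at 3, 6, 24, 72 and 168 h. Carcasses frozen in solid CO2/hexane, embedded and cut into 30 µm sagittal sections, then freeze-dried. Radioactivity quantified by whole-body autoradiography against standards by regression, background subtracted.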

A short description of series [9]: Drug concentration in male albino rat bladder assessed as radioactivity per gram of tissue at 20 mg/kg administered as single dose via gastric gavage measured after 6 hrs by autoradiographic analysis. The series is classed as ADME, organism-based, Urinary bladder. Also noted: dose 20 mg/kg, dosed compound name [14C]Sunitinib. Particulars: in vivo, po.
In a further series the test system is Liver. Briefly: Drug concentration in male Lister Hooded pigmented rat liver assessed as radioactivity per gram of tissue at 20 mg/kg administered as single dose via gastric gavage measured after 72 hrs by autoradiographic analysis. In kind it is ADME, organism-based. Also noted: dose 20 mg/kg, dosed compound name [14C]Sunitinib. Particulars: in vivo, po.
The nature of series [10]: Drug concentration in female albino rat skeletal muscle assessed as radioactivity per gram of tissue at 20 mg/kg administered as single dose via gastric gavage measured after 3 hrs by autoradiographic analysis. The series is classed as ADME, organism-based. More on the design: dose 20 mg/kg, dosed compound name [14C]Sunitinib. The following applies: in vivo, po.
In the next series the test system is Spleen. Briefly: Drug concentration in female Lister Hooded pigmented rat spleen assessed as radioactivity per gram of tissue at 20 mg/kg administered as single dose via gastric gavage measured after 72 hrs by autoradiographic analysis. In kind it is ADME, organism-based. More on the design: dose 20 mg/kg, dosed compound name [14C]Sunitinib. The following applies: in vivo, po. The procedure, abridged: (§1)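 Lister Hooded (pigmented) rats, ca 7-8 weeks old, acclimated 7 days, given [14C]sunitinib L-malate by gastric gavage at 20 mg/kg (15 mg freebase/kg, 100 µCi/kg). One male and one female killed by CO2 at 24, 72, 168 and 336 h. Carcasses frozen in solid CO2/hexane and embedded in frozen cellulose. 30 µm sagittal cryosections were freeze-dried. Tissue radioactivity measured by quantitative whole-body autoradiography against calibration standards, with background subtracted.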

A short description of series [11]: Drug concentration in female Lister Hooded pigmented rat skeletal muscle assessed as radioactivity per gram of tissue at 20 mg/kg administered as single dose via gastric gavage measured after 24 hrs by autoradiographic analysis. The series is classed as ADME, organism-based. Also noted: dose 20 mg/kg, dosed compound name [14C]Sunitinib. The following applies: in vivo, po. An outline of the steps: as §1

The next series deals with Adrenal. The series is described as follows: Drug concentration in male Lister Hooded pigmented rat adrenal assessed as radioactivity per gram of tissue at 20 mg/kg administered as single dose via gastric gavage measured after 336 hrs by autoradiographic analysis. In kind it is ADME, organism-based. More on the design: dose 20 mg/kg, dosed compound name [14C]Sunitinib. Particulars: in vivo, po.

Series [12] is described as follows: Drug concentration in male albino rat testis assessed as radioactivity per gram of tissue at 20 mg/kg administered as single dose via gastric gavage measured after 6 hrs by autoradiographic analysis. The series is classed as ADME, organism-based. Also noted: dose 20 mg/kg, dosed compound name [14C]Sunitinib. The following applies: in vivo, po.
In the next series the test system is Large intestine. The series is described as follows: Drug concentration in male Lister Hooded pigmented rat large intestine assessed as radioactivity per gram of tissue at 20 mg/kg administered as single dose via gastric gavage measured after 72 hrs by autoradiographic analysis. Also noted: dose 20 mg/kg, dosed compound name [14C]Sunitinib. Particulars: in vivo, po. In kind it is ADME, organism-based.

Another series has as its system Lung. The series is described as follows: Drug concentration in male Lister Hooded pigmented rat lung assessed as radioactivity per gram of tissue at 20 mg/kg administered as single dose via gastric gavage measured after 168 hrs by autoradiographic analysis. The series is classed as ADME, organism-based. Also noted: dose 20 mg/kg, dosed compound name [14C]Sunitinib. The following applies: in vivo, po.

A short description of series [13]: Drug concentration in female Lister Hooded pigmented rat eye assessed as radioactivity per gram of tissue at 20 mg/kg administered as single dose via gastric gavage measured after 24 hrs by autoradiographic analysis. The series is classed as ADME, organism-based. Also noted: dose 20 mg/kg, dosed compound name [14C]Sunitinib. Particulars: in vivo, po. An outline of the steps:
as §1

The test system of a further series is Spinal cord. Briefly: Drug concentration in female albino rat spinal cord assessed as radioactivity per gram of tissue at 20 mg/kg administered as single dose via gastric gavage measured after 3 hrs by autoradiographic analysis. In kind it is ADME, organism-based. More on the design: dose 20 mg/kg, dosed compound name [14C]Sunitinib. Particulars: in vivo, po.

A further series deals with Thymus. The series is described as follows: Drug concentration in male albino rat thymus assessed as radioactivity per gram of tissue at 20 mg/kg administered as single dose via gastric gavage measured after 3 hrs by autoradiographic analysis. The series is classed as ADME, organism-based. Also noted: dose 20 mg/kg, dosed compound name [14C]Sunitinib. Particulars: in vivo, po.

Consider `CCN(CC)CCNC(=O)c1c(C)[nH]c(/[14CH]=C2\C(=O)Nc3ccc(F)cc32)c1C.O=C(O)C[C@H](O)C(=O)O`, for which the Radiolabel recovery in [1] was 8.47 ugequiv; in series [2] it was 10.63 ugequiv; in [3], 5.08 ugequiv; with Brain, 0.3 ugequiv; in [4] it was 0.06 ugequiv; in series [5], 0.06 ugequiv. Besides, the Radiolabel recovery amounted to 0.39 ugequiv in series [6]; 1.21 ugequiv in series [7]; 27.64 ugequiv in series [8]; 2.56 ugequiv in [9]; 0.22 ugequiv with Liver; 3.97 ugequiv in series [10]. For the same compound, the Radiolabel recovery is 0.23 ugequiv in the series on Spleen; 0.25 ugequiv in series [11]; 0.16 ugequiv in the series on Adrenal; 0.9 ugequiv in [12]; 0.08 ugequiv with Large intestine; 0.06 ugequiv in the series with Lung. Besides, the Radiolabel recovery is 31.8 ugequiv in series [13], 0.28 ugequiv in the series with Spinal cord and 6.89 ugequiv with Thymus. For the same compound, the Cmax in the series with Rattus norvegicus amounted to 5220 ngequiv/ml. The AUC in the series with Cynomolgus monkey was determined as 9095 ng.Eq.hr/ml.

The values are drawn from ChEMBL document CHEMBL3525900, “Pharmacokinetics, distribution, and metabolism of [14C]sunitinib in rats, monkeys, and humans” (Drug Metab Dispos, 2012).
